Series [1] concerns Rattus norvegicus. The experiment in a line: Hypocholesterolemic activity in Sprague-Dawley rat assessed as serum cholesterol level at 10 mg/kg/day, po administered via intubation measured on day 10 by Liebermann-Burchard reaction (reference value: 100%). Format: functional.
Series [2] relates to Rattus norvegicus. In words: Hypocholesterolemic activity in Sprague-Dawley rat assessed as serum cholesterol level at 10 mg/kg/day, po administered via intubation measured on day 4 by Liebermann-Burchard reaction (reference value: 100%). The format is functional.
Series [3] deals with Rattus norvegicus. In words: Hypocholesterolemic activity in Sprague-Dawley rat assessed as serum cholesterol level at 10 mg/kg/day, po administered via intubation measured on day 16 by Liebermann-Burchard reaction (reference value: 100%). Format: functional.
The subject of series [4] is Rattus norvegicus. The experiment in a line: Effect on vesicular gland weight in rat at 10 mg/kg/day administered for 16 days measured 24 hrs after last drug dosage relative to total body weight (reference value: 0.11 +/- 0.04%). The format is ADME, organism-based. The conditions noted are these: in vivo.
The subject of series [5] is Rattus norvegicus. In words: Effect on kidney weight in rat at 10 mg/kg/day administered for 16 days measured 24 hrs after last drug dosage relative to total body weight (reference value: 0.96 +/- 0.08%). Format: ADME, organism-based. The conditions noted are these: in vivo.
Series [6] in a line: Toxicity in ip dosed CF1 mouse assessed as animal death. The format is organism-based. Particulars: in vivo. Put shortly: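 Male CF1 mice given active propanones ip over 10 mg to 6 g/kg where solubility allowed; deaths recorded to estimate LD50.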
A short description of series [7]: Solubility of the compound in 1% CMC. The format is physicochemical.
For series [8], the system named is Rattus norvegicus. In words: Effect on liver weight in rat at 10 mg/kg/day administered for 16 days measured 24 hrs after last drug dosage relative to total body weight (reference value: 4.54 +/- 0.29%). Format: ADME, organism-based. The conditions noted are these: in vivo.
Series [9] concerns Rattus norvegicus. The experiment in a line: Effect on testes weight in rat at 10 mg/kg/day administered for 16 days measured 24 hrs after last drug dosage relative to total body weight (reference value: 1.10 +/- 0.17%). The format is ADME, organism-based, Testis. Particulars: in vivo.
Series [10] concerns Rattus norvegicus. The experiment in a line: Effect on epididymis and vas deferens weight in rat at 10 mg/kg/day administered for 16 days measured 24 hrs after last drug dosage relative to total body weight (reference value: 0.24 +/- 0.07%). The format is ADME, organism-based. The conditions noted are these: in vivo.
For series [11], the system named is Rattus norvegicus. The experiment in a line: Uterotrophic activity in ovariectomized Sprague-Dawley rat assessed as uterine weight administered for 3 days (reference value: 100 +/- 27%). Format: organism-based, Uterus. Particulars: in vivo, 72 h.
Series [12] has as its system Rattus norvegicus. The experiment in a line: Effect on heart weight in rat at 10 mg/kg/day administered for 16 days measured 24 hrs after last drug dosage relative to total body weight (reference value: 0.43 +/- 0.10%). The format is ADME, organism-based. Particulars: in vivo.
The test system of series [13] is Mus musculus. In words: Antifertility activity in CF1 mouse assessed as proportion of fetus per litter at 50 mg/kg/day, ip (reference value: 100 +/- 25%). Format: ADME, organism-based. Further details: route intraperitoneal. The conditions noted are these: in vivo.
Series [14] has as its system Mus musculus. The experiment in a line: Antifertility activity in CF1 mouse assessed as proportion of reabsorption litter at 50 mg/kg/day, ip (reference value: 100 +/- 25%). The conditions noted are these: in vivo. The format is ADME, organism-based. Further details: route intraperitoneal.
The test system of series [15] is Mus musculus. In words: Antifertility activity in CF1 mouse assessed as proportion of pregnant animals at 50 mg/kg/day, ip (reference value: 100%). Particulars: in vivo. Further details: route intraperitoneal. Format: ADME, organism-based.

Take `CCCCCCCCCCCCCCCCOCC(=O)COCCCCCCCCCCCCCCCC`: the Activity worked out at 89% in the series with Rattus norvegicus [1], 88% in the series on Rattus norvegicus [2] and 91% in the series with Rattus norvegicus [3].

On to `Cc1ccc(/C=C/C(=O)/C=C/c2ccc(C)cc2)cc1`, for which the Activity is listed as 83% in the series on Rattus norvegicus [1], 94% in the series with Rattus norvegicus [2] and 96% in the series on Rattus norvegicus [3].

Consider `CC(C)(C)c1ccc(OCC(=O)COc2ccc(C(C)(C)C)cc2)cc1`, for which the Activity with Rattus norvegicus [1] is on record as 95%; in the series with Rattus norvegicus [2], 87%; with Rattus norvegicus [3], 83%.

Broadly, the LD50 is the dose expected to kill half of the subjects tested. As for `Cc1cc(Cl)c(OCC(=O)COc2cc(C)c(C)cc2Cl)cc1C`, the Activity with Rattus norvegicus [4] was 0.16%; in the series on Rattus norvegicus [1] it was 65%; with Rattus norvegicus [5], 1.06%; in the series with Rattus norvegicus [8], 4.8%; in the series with Rattus norvegicus [9] it was 1.24%; with Rattus norvegicus [10] it was 0.27%. In addition, the Activity is reported as 56% in the series with Rattus norvegicus [11], 79% in the series on Rattus norvegicus [2], 58% with Rattus norvegicus [3] and 0.52% in the series with Rattus norvegicus [12]. The LD50 in series [6] was more than 2000 mg/kg. Moreover, the solubility entry in series [7] is recorded as “Insoluble”.

Turning to `C#C[C@]1(O)CC[C@H]2[C@@H]3CCc4cc(O)ccc4[C@H]3CC[C@@]21C` [ETHINYL ESTRADIOL], in the series with Rattus norvegicus [11], the Activity worked out at 231%.

For `Cc1ccc(CCC(=O)CCc2ccc(C)cc2)cc1`, the Activity is 86% in the series on Rattus norvegicus [1], 91% in the series with Rattus norvegicus [2] and 96% with Rattus norvegicus [3].

For the compound `COc1ccccc1OCC(=O)COc1ccccc1OC`, the Activity with Rattus norvegicus [1] was 83%; in the series on Rattus norvegicus [2], 102%; in the series with Rattus norvegicus [3], 79%.

Regarding `Cc1cccc(OCC(=O)COc2cccc(C)c2)c1`, the Activity in the series on Rattus norvegicus [1] is 119%; in the series on Rattus norvegicus [2], 115%; in the series on Rattus norvegicus [3] it was 97%.

`CCC(=O)c1ccc(OCC(=O)CCl)cc1`: the Activity was 89% in the series on Rattus norvegicus [1], 79% in the series with Rattus norvegicus [2] and 90% with Rattus norvegicus [3].

Take `COc1ccc(OCC(=O)COc2ccc(OC)cc2)cc1`: the Activity in the series with Rattus norvegicus [4] was 0.11%; in the series with Rattus norvegicus [1], 51%; in the series on Rattus norvegicus [5], 1.04%; in the series with Rattus norvegicus [8] it was 4.73%; in the series on Rattus norvegicus [9], 1.22%; in the series with Rattus norvegicus [10] it was 0.22%. The Activity in the series with Rattus norvegicus [11] was 70%; in the series on Rattus norvegicus [2] it was 76%; with Rattus norvegicus [3], 60%; in the series on Rattus norvegicus [12], 0.54%. For the same compound, the 50% lethal dose (LD50) in series [6] stood at 6000 mg/kg.

Turning to `CCc1ccc(OCC(=O)COc2ccc(CC)cc2)cc1`, the Activity with Rattus norvegicus [4] was 0.15%; in the series with Rattus norvegicus [1], 60%; with Rattus norvegicus [5], 0.87%; in the series with Rattus norvegicus [8], 4.28%; with Rattus norvegicus [9], 1.14%; with Rattus norvegicus [10] it was 0.27%. Besides, the Activity with Rattus norvegicus [11] is reported as 62%; in the series on Rattus norvegicus [2], 70%; in the series with Rattus norvegicus [3] it was 64%. Besides, the LD50 in series [6] is more than 3000 mg/kg. In [7], the solubility result is listed as “Insoluble”.

As for `O=C(CSc1ccccc1)CSc1ccccc1`, the Activity is listed as 101% with Rattus norvegicus [1], 96% in the series on Rattus norvegicus [2] and 79% in the series on Rattus norvegicus [3].

Take `Cc1ccc(OCC(=O)C(O)(Cc2ccccc2)Cc2ccccc2)cc1`: the Activity with Rattus norvegicus [1] is 72%; with Rattus norvegicus [2] it was 80%; with Rattus norvegicus [3], 70%.

Turning to `O=C(COc1ccccc1Cl)COc1ccccc1Cl`, the Activity is 0.23% with Rattus norvegicus [4]; 69% in the series with Rattus norvegicus [1]; 1.02% in the series with Rattus norvegicus [5]; 4.66% with Rattus norvegicus [8]; 1.21% in the series on Rattus norvegicus [9]; 0.27% in the series with Rattus norvegicus [10]. Besides, the Activity in the series with Rattus norvegicus [2] amounted to 69%; in the series on Rattus norvegicus [3], 70%.

With `O=C(COc1ccc(I)cc1)COc1ccc(I)cc1`, the Activity is given as 103% with Rattus norvegicus [1], 100% with Rattus norvegicus [2] and 93% with Rattus norvegicus [3].

Consider `Cc1ccc(OCC(=O)COc2ccc(Cl)cc2)cc1`, for which the Activity was 84% in the series on Rattus norvegicus [1], 108% with Rattus norvegicus [2] and 75% in the series on Rattus norvegicus [3].

Turning to `O=C(COc1ccc(Br)cc1)COc1ccc(Br)cc1`, the Activity in the series with Rattus norvegicus [1] was found to be 85%; in the series on Rattus norvegicus [2] it was 74%; in the series on Rattus norvegicus [3] it was 85%.

Consider `COc1ccc(OCC(=O)COc2ccc(Cl)cc2)cc1`, for which the Activity in the series with Rattus norvegicus [1] is recorded as 88%; with Rattus norvegicus [2], 102%; in the series on Rattus norvegicus [3], 84%.

Turning to `CCOC(=O)C(C)(C)Oc1ccc(Cl)cc1` [CLOFIBRATE], the Activity in the series on Rattus norvegicus [1] is 98%; in the series with Rattus norvegicus [2] it was 111%; in the series on Rattus norvegicus [3] it was 106%.

Turning to `CC(Cc1ccccc1)C(=O)C(C)Cc1ccccc1` (stereo not given), the Activity with Mus musculus [13], in the series with Mus musculus [14] and with Mus musculus [15] was 0% in each case.

Consider `O=C(COc1ccccc1)COc1ccccc1`, for which the Activity was 87% in the series with Rattus norvegicus [1], 104% with Rattus norvegicus [2] and 90% with Rattus norvegicus [3].

As for `CCOc1ccc(OCC(=O)COc2ccc(OCC)cc2)cc1`, the Activity in the series on Rattus norvegicus [1] was determined as 96%; in the series with Rattus norvegicus [2], 77%; in the series with Rattus norvegicus [3] it was 85%.

As for `O=C(COc1ccc(F)cc1)COc1ccc(F)cc1`, the Activity in the series with Rattus norvegicus [1] was 87%; in the series on Rattus norvegicus [2], 88%; in the series on Rattus norvegicus [3], 82%.

For the compound `Cc1ccccc1OCC(=O)COc1ccccc1C`, the Activity with Rattus norvegicus [1] was found to be 92%; with Rattus norvegicus [2], 90%; with Rattus norvegicus [3], 90%.

In the case of `O=C(COCc1ccc(Cl)cc1)COCc1ccc(Cl)cc1`, the results for the Activity in the series on Rattus norvegicus [1], in the series on Rattus norvegicus [2] and in the series with Rattus norvegicus [3] were 88%, 106% and 92%, respectively.

With `CC(=O)C(O)(Cc1ccccc1)Cc1ccccc1`, the Activity with Rattus norvegicus [1] is listed as 77%; in the series with Rattus norvegicus [2], 88%; in the series on Rattus norvegicus [3], 84%.

For `O=C(COc1cccc(Cl)c1)COc1cccc(Cl)c1`, the Activity in the series with Rattus norvegicus [1] is recorded as 91%; in the series with Rattus norvegicus [2], 97%; with Rattus norvegicus [3], 84%.

With `O=C(CS(=O)(=O)c1ccc(Cl)cc1)CS(=O)(=O)c1ccc(Cl)cc1`, the Activity in the series with Rattus norvegicus [1] was found to be 86%; with Rattus norvegicus [2], 82%; in the series on Rattus norvegicus [3] it was 91%.

As for `O=C(COc1cc(Cl)c(Cl)cc1Cl)COc1cc(Cl)c(Cl)cc1Cl`, the figures for the Activity in the series on Rattus norvegicus [1], in the series with Rattus norvegicus [2] and in the series on Rattus norvegicus [3] were 82%, 94% and 97%, respectively.

`Cc1cc(OCC(=O)COc2cc(C)c(Cl)c(C)c2)cc(C)c1Cl`: the Activity is on record as 0.1% in the series with Rattus norvegicus [4]; 70% with Rattus norvegicus [1]; 1.02% with Rattus norvegicus [5]; 4.66% with Rattus norvegicus [8]; 0.91% with Rattus norvegicus [9]; 0.27% in the series on Rattus norvegicus [10]. Moreover, the results for the Activity in the series with Rattus norvegicus [11], in the series on Rattus norvegicus [2] and in the series with Rattus norvegicus [3] were 83%, 78% and 61%, respectively. For the same compound, the LD50 in series [6] is more than 6000 mg/kg. For the same compound, the solubility entry in series [7] is “Insoluble”.

`O=C(CSc1ccc(Cl)cc1)CSc1ccc(Cl)cc1`: the Activity in the series on Rattus norvegicus [4] is on record as 0.12%; with Rattus norvegicus [1], 73%; in the series with Rattus norvegicus [5], 0.94%; in the series with Rattus norvegicus [8] it was 4.53%; with Rattus norvegicus [9] it was 1.13%; with Rattus norvegicus [10] it was 0.25%. The Activity with Rattus norvegicus [11] is 86%; in the series on Rattus norvegicus [2], 70%; in the series on Rattus norvegicus [3] it was 66%. Further, in series [6], the LD50 was more than 3000 mg/kg. In series [7], the solubility entry is recorded as “Insoluble”.

Turning to `CCCc1ccc(OCC(=O)COc2ccc(CCC)cc2)cc1`, the Activity came out at 88% in the series with Rattus norvegicus [1], 94% with Rattus norvegicus [2] and 78% with Rattus norvegicus [3].

(Values after ChEMBL document CHEMBL3272327, “Hypocholesterolemic activity of 1,3-bis(substituted phenoxy)-2-propanones” (J Med Chem, 1976).)
